Active and inactive are the calls of the source. No cut-off for these calls is given here.
Key:
[1] = molecular target: Carbonic anhydrase 2 (Homo sapiens) (UniProt P00918); experiment: Binding affinity to human CA2 by phenol red dye based stopped flow CO2 hydration assay
Outline: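 Purified recombinant human CA isoforms. CA-catalysed CO2 hydration was followed by stopped-flow with phenol red at 557 nm, taking initial rates over 10–100 s from at least six traces of the first 5–10% of reaction. Uncatalysed rates were subtracted. Activator stocks were 0.1 mM in deionised water, diluted down to 0.1 nM in assay buffer. K_A came from non-linear least-squares Michaelis–Menten fitting.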

Mus musculus [2] = experiment: Pro-cognitive activity in C57Bl6 mouse assessed as attenuation of long-term memory deficit by measuring increase in exploration time for novel object at 50 nmol/uL, icv measured after 24 hrs by novel object recognition test; assay type: functional, organism-based
Outline: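 Male adult C57Bl6 mice (8–9 weeks), lateral-ventricle cannula implanted one week before. 10-min habituation to empty open-field arena; 24 h later, 5-min acquisition with two identical objects, followed immediately by 5 µL i.c.v. infusion at 1 µL/min. 5-min retention test 24 h after acquisition with one familiar and one novel object; percentage exploration time per object, two-way ANOVA with Bonferroni.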

Mus musculus [3] = experiment: Pro-cognitive activity in C57Bl6 mouse assessed as attenuation of long-term memory deficit by measuring increase in exploration time for novel juvenile at 25 nmol/uL, icv measured after 48 hrs by novel object recognition test; assay type: functional, organism-based
Outline: (§1)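 Male adult C57Bl6 mice (8–9 weeks), lateral-ventricle cannula implanted 7 days earlier. Social recognition: 10-min habituation to arena with two empty cups; 24 h later 10-min acquisition with an unfamiliar juvenile (3–4 weeks) under one wire cup. Immediately after, 5 µL i.c.v. infusion at 1 µL/min. Retention at 48 h with familiar and novel juvenile; percentage time exploring each cup (snout-to-cup contact).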

Mus musculus [4] = experiment: Pro-cognitive activity in C57Bl6 mouse assessed as attenuation of long-term memory deficit by measuring increase in exploration time for novel juvenile at 50 nmol/uL, icv measured after 48 hrs by novel object recognition test; assay type: functional, organism-based; outline: as §1
Mus musculus [5] = experiment: Pro-cognitive activity in C57Bl6 mouse assessed as attenuation of long-term memory deficit by measuring increase in exploration time for novel juvenile by measuring discrimination index at 50 nmol/uL, icv measured after 48 hrs by novel object recognition test; assay type: functional
Outline: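 Social recognition in adult male C57Bl6 mice with intracerebroventricular cannulae. Habituation was 10 min with two empty cups. Twenty-four hours later, a novel 3–4-week-old juvenile was placed under one cup for 10 min of exploration, followed immediately by a 5 µL infusion at 1 µL/min. Retention 48 h later offered familiar versus novel juvenile, scoring snout-to-cup contact. DI = (tN−tF)/(tN+tF).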

[6] = Toxicity in C57Bl6 mouse assessed as reduction in distance travel at 50 nmol/uL administered directly into lateral ventricle by open field test; settings: in vivo, icv_or_intrathecal
Outline: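 Cannulated adult male C57Bl6 mice were placed in a 60×70 cm open-field arena 30 min after a 5 µL lateral-ventricle infusion. Total distance travelled over a 5-min session was recorded by overhead video tracking.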

For `CC(N)CSc1ccccc1` (stereo unspecified), the Ka [1] was over 100 µM, the Activity (Mus musculus [2]) was “Active” and the Activity (Mus musculus [3]) was “inactive”. The Activity (Mus musculus [4]) was “Active”, the Activity_index (Mus musculus [5]) was 0.138 and the Activity [6] was “Non-Toxic”.

— ChEMBL document CHEMBL5247599, “New β-arylchalcogeno amines with procognitive properties targeting Carbonic Anhydrases and Monoamine Oxidases” (Eur J Med Chem, 2022)
